From ChEMBL document CHEMBL4725317 (Bioorg Med Chem Lett, 2020)
Calls of active or inactive are those of the source. No cut-off for these calls is given here.

Assays:
Rattus norvegicus [1] = experiment: Hypoglycemic activity in overnight fasted Sprague-Dawley rat assessed as percent reduction in blood glucose AUC at 10 mg/kg, po measured after 4 hrs post glucose challenge by OGTT relative to control; format: functional; parameters: scale not given: the % may be the effect or the level left
Procedure, shortened: (§1)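 Overnight-fasted SD rats dosed orally at 1 or 10 mg/kg in 0.5% Methocel (vehicle controls) 60 min before oral glucose challenge. […] N=8 per group; mean ± SEM; one-way ANOVA-Dunnett.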

Mus musculus [2] = experiment: Antihyperglycemic activity in db/db mouse assessed as decrease in blood glucose level at 10 mg/kg, po administered as single dose measured up to 24 hrs; format: functional, organism-based; conditions: time hrs <=24
Procedure, shortened: (§2)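 Male db/db mice given a single oral 10 mg/kg dose or vehicle; fed blood glucose followed up to 24 h and 24-h urinary glucose excretion collected. Mean ± SE versus vehicle controls.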

[3] = Volume of distribution at steady state in Sprague-Dawley rat at 2 mg/kg, iv or 10 mg/kg, po; format: ADME, organism-based; conditions: in vivo, read-out: Vdss
Procedure, shortened: (§3)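 Male Sprague Dawley rats dosed 2 mg/kg IV (vehicle 20% HPbCD) or 10 mg/kg PO (vehicle 0.5% Methocel); pharmacokinetic parameters derived from plasma exposure.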

Mus musculus [4] = experiment: Antihyperglycemic activity in db/db mouse assessed as increase in urinary glucose excretion at 10 mg/kg, po administered as single dose measured up to 24 hrs; format: functional, organism-based; conditions: time hrs <=24; procedure, shortened: as §2
Rattus norvegicus [5] = experiment: Hypoglycemic activity in overnight fasted po dosed Sprague-Dawley rat assessed as reduction in blood glucose treated 60 mins prior to glucose challenge by OGTT; format: functional, organism-based; conditions: dose mg/kg 1-10, time 60.0 min
Rattus norvegicus [6] = experiment: Hypoglycemic activity in overnight fasted po dosed Sprague-Dawley rat assessed as reduction in blood glucose AUC treated 60 mins prior to glucose challenge and measured up to 120 mins by OGTT; format: functional, organism-based; conditions: dose mg/kg 1-10, time 60.0 min
[7] = Stability of compound in rat liver microsomes assessed as parent compound remaining at 1 uM measured at 10 mins in presence of NADPH; format: ADME, Microsome; conditions: liver microsomes, read-out: Stabilty
Procedure, shortened: (§4)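 Test compound at 1 μM with human, mouse or rat liver microsomes (0.5 mg/ml protein) plus NADPH cofactor; final solvents 0.01% DMSO, 0.05% acetonitrile; percent parent remaining at 10 min. Verapamil, cerivastatin and warfarin as positive controls. SD given when multiple batches were tested.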

Rattus norvegicus [8] = experiment: Hypoglycemic activity in overnight fasted Sprague-Dawley rat assessed as percent reduction in blood glucose AUC at 1 mg/kg, po measured after 4 hrs post glucose challenge by OGTT relative to control; format: functional; parameters: scale not given: the % may be the effect or the level left; procedure, shortened: as §1
[9] = Clearance in Sprague-Dawley rat at 2 mg/kg, iv or 10 mg/kg, po; format: ADME, organism-based; conditions: in vivo; procedure, shortened: as §3
[10] = AUC (0 to infinity) in C57BL mouse at 5 mg/kg, iv or 20 mg/kg, po; format: ADME, organism-based; parameters: dose 20 mg/kg; conditions: in vivo
Procedure, shortened: (§5)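 Male C57 black mice given 5 mg/kg IV in 20% HPbCD or 20 mg/kg PO in 0.5% Methocel; plasma pharmacokinetic parameters derived from these dosings.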

[11] = Tmax in C57BL mouse at 5 mg/kg, iv or 20 mg/kg, po; format: ADME, organism-based; conditions: in vivo; procedure, shortened: as §5
[12] = In vivo inhibition of SGLT1/2 in overnight fasted Sprague-Dawley rat assessed as amount of urinary glucose excretion assessed per 4 hrs at 10 mg/kg, po; format: functional; procedure, shortened: as §1
[13] = Half life in C57BL mouse at 5 mg/kg, iv; format: ADME, organism-based; conditions: in vivo; procedure, shortened: as §5
[14] = Oral bioavailability in C57BL mouse at 20 mg/kg; format: ADME, organism-based; conditions: in vivo; procedure, shortened: as §5
[15] = Cmax in C57BL mouse at 5 mg/kg, iv or 20 mg/kg, po; format: ADME, organism-based; parameters: dose 20 mg/kg; conditions: in vivo; procedure, shortened: as §5
[16] = AUC (0 to infinity) in Sprague-Dawley rat at 2 mg/kg, iv or 10 mg/kg, po; format: ADME, organism-based; parameters: dose 10 mg/kg; conditions: in vivo; procedure, shortened: as §3
[17] = Tmax in Sprague-Dawley rat at 2 mg/kg, iv or 10 mg/kg, po; format: ADME, organism-based; conditions: in vivo; procedure, shortened: as §3
[18] = Cmax in Sprague-Dawley rat at 2 mg/kg, iv or 10 mg/kg, po; format: ADME, organism-based; parameters: dose 10 mg/kg; conditions: in vivo; procedure, shortened: as §3
[19] = In vivo inhibition of SGLT1/2 in overnight fasted Sprague-Dawley rat assessed as amount of urinary glucose excretion assessed per 4 hrs at 1 mg/kg, po; format: functional; procedure, shortened: as §1
[20] = Half life in Sprague-Dawley rat at 2 mg/kg, iv; format: ADME, organism-based; conditions: in vivo; procedure, shortened: as §3
[21] = Volume of distribution at steady state in C57BL mouse at 5 mg/kg, iv or 20 mg/kg, po; format: ADME, organism-based; conditions: in vivo, read-out: Vdss; procedure, shortened: as §5
[22] = Oral bioavailability in Sprague-Dawley rat at 10 mg/kg; format: ADME, organism-based; conditions: in vivo; procedure, shortened: as §3
[23] = Stability of compound in mouse liver microsomes assessed as parent compound remaining at 1 uM measured at 10 mins in presence of NADPH; format: ADME, Microsome; conditions: read-out: Stabilty; procedure, shortened: as §4
[24] = Clearance in C57BL mouse at 5 mg/kg, iv or 20 mg/kg, po; format: ADME, organism-based; conditions: in vivo; procedure, shortened: as §5
[25] = Stability of compound in human liver microsomes assessed as parent compound remaining at 1 uM measured at 10 mins in presence of NADPH; format: ADME, Microsome; conditions: liver microsomes, read-out: Stabilty; procedure, shortened: as §4
Rattus norvegicus [26] = experiment: In vivo inhibition of SGLT1/2 in overnight fasted po dosed Sprague-Dawley rat assessed as reduction in blood glucose by OGTT; format: functional, organism-based; conditions: dose mg/kg 1-10

Question: Which results are given for `COc1cc(O)c([C@@H]2O[C@H](CO)C(F)(F)[C@H](O)[C@H]2O)cc1Cc1ccc2c(c1)CCCO2`?
Answer: Activity (Rattus norvegicus [1]): 60.7%; Activity (Mus musculus [2]): Active; Vd [3]: 3.85 L/kg; Activity (Mus musculus [4]): Active; Activity (Rattus norvegicus [5]): Dose-dependent effect; Activity (Rattus norvegicus [6]): Dose-dependent effect; remaining at 10 min, 1 µM [7]: 57%; Activity (Rattus norvegicus [8]): 38.3%; clearance [9]: 75.6 mL/min/kg; AUC(0-inf) [10]: 9160 ng·h/mL; Tmax [11]: 60 min; Activity [12]: 0.2 g; half-life [13]: 49.8 min; bioavailability [14]: 52.1%; Cmax [15]: 4680 ng/mL; AUC(0-inf) [16]: 524 ng·h/mL; Tmax [17]: 15 min; Cmax [18]: 258 ng/mL; Activity [19]: 0.002 g; half-life [20]: 137 min; Vd [21]: 0.96 L/kg; bioavailability [22]: 22.3%; remaining at 10 min, 1 µM [23]: 85%; clearance [24]: 19 mL/min/kg; remaining at 10 min, 1 µM [25]: 95%; inhibition (Rattus norvegicus [26]): Dose-dependent effect
